# Test results taken from PubChem BioAssay.
# Activity calls are given as the source filed them.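 How the source made its calls, unless noted: active means inhibition at or above 50% relative to wild type and mutant plate controls; inactive means inhibition below 50%.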
# Legend:
# [1] = inhibitors of TNFa-induced NFkB p65 translocation, primary screen, imaging, HUVEC, MLSMR starter and 10KST1 sets (AID 438;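 active means inhibition above 20% together with a positive visual image hit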;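 further: compound added about 3h40 before a 20 min TNFalpha stimulation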;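 on inhibition: signal is the nuclear over cytoplasmic p65 intensity ratio per well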); conditions: HUVEC TNFa-induced p65 nuclear translocation; cell count: measured here: nuclei count (cytotoxicity indicator), at 2.08 µM; inhibition: at 2 µM, stronger effect = higher value, 0% TNFa-plus-vehicle, 100% no-TNFa wells
# [2] = endothelial E-selectin expression blockers – imaging, HUVEC, immunofluorescence, MLSMR starter and 10KST1 sets, primary screen (AID 487;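 active means visually confirmed hit in the image check and inhibition above 20%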;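 on inhibition: signal is fraction of cell area covered by stained E-selectin grains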;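 on nuclei count: 100% = median nuclei count of all wells on the same plate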); conditions: HUVEC TNFalpha-induced E-selectin immunofluorescence imaging, at 2 µM; inhibition: stronger effect = higher value; nuclei count: measured here: cell number, toxicity
# [3] = Primary imaging screen for DUSP6 inhibitors that restore phospho-Erk in transfected HeLa cells, chemical complementation (AID 609;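 active means compounds giving at least 50% inhibition in the cell-based MKP-3 phosphatase rescue imaging test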;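 on inhibition: phospho-Erk level distribution per well compared with pooled transfected vehicle control wells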); conditions: HeLa MKP-3 transfected, phospho-Erk imaging KS statistic, at 10 µM, cells stimulated with TPA for 15 min
# [4] = target: Dual specificity protein phosphatase 6 (Homo sapiens) (UniProt Q16828); assay: as above; conditions: HeLa MKP-3 transfected, phospho-Erk imaging KS statistic; at 10 µM; stronger effect = higher value; cells stimulated with TPA for 15 min
# Dual specificity protein phosphatase 6 (Homo sapiens), sequence (Q16828 whole entry, looked up): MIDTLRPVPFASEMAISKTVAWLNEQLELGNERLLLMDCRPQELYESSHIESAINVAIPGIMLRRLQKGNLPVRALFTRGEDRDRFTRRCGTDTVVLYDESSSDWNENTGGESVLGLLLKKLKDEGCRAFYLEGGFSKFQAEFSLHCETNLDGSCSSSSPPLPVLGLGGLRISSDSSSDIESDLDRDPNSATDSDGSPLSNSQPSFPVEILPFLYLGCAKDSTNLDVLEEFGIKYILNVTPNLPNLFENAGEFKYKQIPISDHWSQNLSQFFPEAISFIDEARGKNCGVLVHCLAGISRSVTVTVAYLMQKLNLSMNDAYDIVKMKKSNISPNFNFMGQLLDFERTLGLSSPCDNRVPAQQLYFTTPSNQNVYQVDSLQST
# [5] = target: Voltage-gated potassium channel subunit beta-2 (Rattus norvegicus) (UniProt P62483); assay: inhibitors of rat Kvbeta2 reductase activity – biochemical, NADPH fluorescence, primary screen (AID 622;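 active means fluorescence slope higher than the sample average by over 3 SD, cut at about -0.22 in these data, passing the limit was not always enough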;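 further: slope of raw intensity against log time taken from 70 to 1610 s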); conditions: recombinant KvBeta, 4-cyanobenzaldehyde reduction, at 10 µM, stronger effect = higher value
# Voltage-gated potassium channel subunit beta-2 (Rattus norvegicus), sequence (P62483 whole entry, looked up): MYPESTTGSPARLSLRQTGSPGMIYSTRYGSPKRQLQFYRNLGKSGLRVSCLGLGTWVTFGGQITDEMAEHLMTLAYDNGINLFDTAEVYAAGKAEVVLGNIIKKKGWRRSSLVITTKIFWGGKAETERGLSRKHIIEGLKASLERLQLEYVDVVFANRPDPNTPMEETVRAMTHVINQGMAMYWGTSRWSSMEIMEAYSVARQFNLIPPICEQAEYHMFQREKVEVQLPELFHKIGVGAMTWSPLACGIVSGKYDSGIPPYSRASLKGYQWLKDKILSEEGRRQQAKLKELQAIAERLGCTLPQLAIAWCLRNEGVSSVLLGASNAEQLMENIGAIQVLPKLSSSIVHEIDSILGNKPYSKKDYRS
# [6] = target: Voltage-gated potassium channel subunit beta-2 (Rattus norvegicus) (UniProt P62483); assay: enhancers of rat Kvbeta2 NADPH turnover – biochemical, NADPH fluorescence, primary screen (AID 623;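 active means NADPH fluorescence slope more negative than the mean of all samples by about 3 SD, 99.7% confidence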;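 further: fluorescence intensity change per second fitted from 20 to 320 s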); conditions: Recombinant KvBeta, NADPH fluorescence decrease slope, 10 min; at 10 µM; stronger effect = lower value
# [7] = target: Muscarinic acetylcholine receptor M4 (Homo sapiens) (UniProt P08173); assay: M4-linked GIRK flux change, two-sided – cell-based, HEK293 M4/GIRK, thallium flux, BTC-AM, M4 allosteric agonist project, primary screen (AID 625;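 active means fluorescence slope after compound addition differing from the mean of all tested samples at 99.7% confidence, mostly higher but some lower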;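 further: thallium influx through GIRK channels coupled to M4 in HEK293 cells with BTC-AM dye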); conditions: at 10 µM, actives lie on both sides
# Muscarinic acetylcholine receptor M4 (Homo sapiens), sequence (P08173 whole entry, looked up): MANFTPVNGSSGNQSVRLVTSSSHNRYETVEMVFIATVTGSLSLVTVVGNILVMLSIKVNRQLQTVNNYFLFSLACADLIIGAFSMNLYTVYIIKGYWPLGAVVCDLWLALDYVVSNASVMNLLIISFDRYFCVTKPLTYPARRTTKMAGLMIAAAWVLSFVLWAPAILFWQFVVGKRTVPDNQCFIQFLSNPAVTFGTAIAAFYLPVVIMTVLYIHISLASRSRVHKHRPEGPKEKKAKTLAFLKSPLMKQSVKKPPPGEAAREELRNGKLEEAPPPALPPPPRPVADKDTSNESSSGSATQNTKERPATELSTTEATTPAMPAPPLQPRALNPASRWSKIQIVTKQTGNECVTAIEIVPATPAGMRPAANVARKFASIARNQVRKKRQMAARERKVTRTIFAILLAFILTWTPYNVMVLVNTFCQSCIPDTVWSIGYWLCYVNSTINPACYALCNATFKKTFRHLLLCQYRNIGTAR
# In short: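 assay system = HEK293 cells with M4 receptor and GIRK channels | medium = pH 7.3 thallium assay buffer | doses = 10 µM final, single point | timing = cells overnight at 37 °C, BTC-AM loading 1 h, reads 2 min total | signal = BTC-AM fluorescence, 1 Hz kinetic reads | read-out = post-addition slope, 15–24 s, of baseline-normalized fluorescence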
# [8] = inhibitors of larval lipid processing in zebrafish, primary screen, whole organism, PED6 fluorescence, gall bladder and intestine (AID 686;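 active means a full or partial loss of lipid-probe fluorescence in the fish gall bladder, intestine or both, judged by eye; inactive means no fluorescence loss, or compound toxic to the fish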;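 further: larvae 5 to 7 days old with five fish per well; signal comes from phospholipase A2 cleavage of quenched PED6 carried via bile; overnight exposure to compound and PED6 before scoring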); conditions: Zebrafish larvae PED6 lipid processing, fluorescence scoring; screened at 20 µM (by protocol)
# In short: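 Also added: quenched phospholipase substrate PED6, 100 nM final, ingested by larvae; System: zebrafish larvae, 5-7 d; Quantity: 5 larvae per well; Compound: 20 µM single dose; Schedule: overnight compound and PED6 incubation; Read-out: visual per-well fluorescence inhibition score; Measured by: By-eye fluorescence microscopy; Medium: E3.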
# [9] = loss of swimming-algae plug formation – whole organism, Chlamydomonas reinhardtii, WT vs cilia-less mutant, absorbance, 96-well, primary screen (AID 463189); conditions: Chlamydomonas reinhardtii gravitaxis, OD600 absorbance, 2 days; at 10 µM; stronger effect = higher value;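 further: 0% = wild type cc124 cells in DMSO and 100% = ciliumless bld1 mutant cells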
# [10] = measured here: cell density z-score
# [11] = measured here: nuclear c-Myc green intensity z-score
# [12] = measured here: nuclear pErk red intensity z-score, stronger effect = higher value
Structure (SMILES),cell count [1],inhibition [1],inhibition [2],nuclei count [2],"z-score [3, 10]","z-score [3, 11]","z-score [3, 12]",inhibition [4],fluorescence slope [5],NADPH fluorescence slope [6],fluorescence slope [7],outcome [8],inhibition [9]
Cc1ccc(-c2nn(C)c(=O)c3ccccc23)cc1CN1CCOCC1,424,-0.6% (inactive),-40.3% (inactive),145%,0.246,0.445,-0.955,6.04% (inactive),-0.452 (inactive),-3.3e-05 (inactive),0.00454 (inactive),inactive,-2.85% (inactive)
Nc1nnnn1/N=C/c1cccs1,656,-4.7% (inactive),-50.1% (inactive),124%,-0.3,-1.24,-0.836,-8.95% (inactive),-0.483 (inactive),-6.6e-05 (inactive),0.00656 (inactive),inactive,17.8% (inactive)
CC1(C)CC(=O)C(C=NCCN2CCN(CCc3ccccc3)CC2)=C(O)C1,367,-0.8% (inactive),-22.3% (inactive),94.1%,-1.16,0.888,-1.15,-2.69% (inactive),-0.506 (inactive),1.2e-05 (inactive),0.00481 (inactive),inactive,-9.36% (inactive)
Cc1ccc(-c2nn(C)c(=O)c3ccccc23)cc1CNC(=O)CSc1nc2ccccc2o1,547,3.6% (inactive),21.6% (inactive),106%,-1.01,1.51,0.619,1.98% (inactive),-0.419 (inactive),-5.4e-05 (inactive),0.00502 (inactive),inactive,22.8% (inactive)
CCCCC(=O)C1CCN(Cc2ccccc2)CC1,371,-0.5% (inactive),19.3% (inactive),177%,0.378,0.471,0.337,-0.584% (inactive),-0.469 (inactive),-0.000111 (inactive),0.00375 (inactive),inactive; toxic,126% (active)
COC(=O)C(NC(=O)c1ccccc1)(Nc1nccs1)C(F)(F)F (stereo not given),677,-5.5% (inactive),-7.4% (inactive),159%,1.36,-0.846,0.224,22.1% (inactive),-0.474 (inactive),-2.6e-05 (inactive),0.00463 (inactive),inactive,-5.27% (inactive)
CCCCOC(=O)c1[nH]c(C)c(C(=O)OC)c1C,604,-7.5% (inactive),50.3% (inactive),98.7%,0.82,-1.07,-0.474,37% (inactive),-0.481 (inactive),-1.9e-05 (inactive),0.00588 (inactive),inactive,90.5% (active)
C(=N\n1cnnc1)/c1ccccn1,607,3.2% (inactive),-109% (inactive),127%,0.675,3.12,-0.143,9.42% (inactive),-0.442 (inactive),-0.000114 (inactive),0.00562 (inactive),inactive,16.5% (inactive)
Cn1c(OCc2cccnc2)nc2c1c(=O)n(Cc1ccc(Br)cc1)c(=O)n2C,723,-15.3% (inactive),-75% (inactive),172%,-1.07,-0.35,0.344,-5.95% (inactive),-0.475 (inactive),-4e-05 (inactive),0.00549 (inactive),inactive,32.6% (inactive)
COCCNc1nc2c(c(=O)n(C)c(=O)n2C)n1Cc1cccc(C(F)(F)F)c1,698,3% (inactive),-94.2% (inactive),95.8%,0.711,-1.37,-0.346,7.93% (inactive),-0.559 (inactive),-8e-05 (inactive),0.00743 (inactive),inactive,36.2% (inactive)
CCc1nc(N2CCCC2)c(C#N)c2c1CCCC2,422,2.1% (inactive),-71.3% (inactive),118%,-1.3,0.104,0.215,-6.59% (inactive),-0.506 (inactive),3e-05 (inactive),0.00476 (inactive),inactive,-11.4% (inactive)
COC(=O)Sc1nc(N2CCOCC2)c2c(c1C#N)CC(C)(C)OC2,565,-2% (inactive),-116% (inactive),132%,0.0433,-0.438,1.3,3.42% (inactive),-0.49 (inactive),-0.000143 (inactive),0.00476 (inactive),inactive,24.4% (inactive)
CCN(CC)C(=O)COn1c(SCC(=O)N(CC)CC)nc2ccccc2c1=O,714,1% (inactive),10.1% (inactive),161%,-0.154,-0.248,0.329,-1.12% (inactive),-0.42 (inactive),-4.1e-05 (inactive),0.00498 (inactive),inactive,-1.16% (inactive)
COC(=O)/C=c1/s/c(=C(\C#N)C(=O)NCc2ccco2)n(-c2ccccc2)c1=O,395,0.2% (inactive),-54.5% (inactive),129%,-0.296,-0.55,-0.453,1.48% (inactive),-0.455 (inactive),-3.8e-05 (inactive),0.00374 (inactive),inactive,45.7% (inactive)
Cc1ccc(S(=O)(=O)NC(=O)Nc2ncc3c(n2)CC(c2ccco2)CC3=O)cc1 (stereo not given),662,-3.8% (inactive),45.8% (inactive),89.6%,1.23,-1.12,-0.985,22.1% (inactive),-0.51 (inactive),-2.8e-05 (inactive),0.00507 (inactive),inactive,-13.7% (inactive)
CCCOc1ccc(C2/C(=C(/O)c3ccccc3)C(=O)C(=O)N2CCCN(C)C)cc1OC (stereo not given),399,-2.9% (inactive),-92.3% (inactive),157%,0.261,-0.731,-0.508,18.2% (inactive),-0.463 (inactive),-0.000127 (inactive),0.00492 (inactive),inactive,26.4% (inactive)
CCOC(=O)Oc1ccc2c(c1)C(C)=CC(C)(C)N2C(=O)OCC,618,2.2% (inactive),-42% (inactive),115%,1.01,0.72,0.465,-13.3% (inactive),-0.433 (inactive),-4.7e-05 (inactive),0.00572 (inactive),inactive,-7.72% (inactive)
CC(C)OC(=O)CCNc1n[nH]c(=O)[nH]c1=O,635,-4.3% (inactive),-4.4% (inactive),119%,0.648,0.239,0.621,-4.27% (inactive),-0.499 (inactive),-0.000105 (inactive),0.00594 (inactive),inactive,-8.46% (inactive)
C#CC1CN(Cc2ccccc2)CC(C#C)N1C (stereo not given),690,-3% (inactive),9% (inactive),156%,-0.126,-0.517,1.32,-7.67% (inactive),-0.44 (inactive),-3.5e-05 (inactive),0.00453 (inactive),inactive,-0.669% (inactive)
COc1ccc(CSC2=NCCN2)cc1Cl,382,-2.2% (inactive),-95.2% (inactive),83.1%,-0.238,2.09,0.748,9.42% (inactive),-0.459 (inactive),-7e-05 (inactive),0.00397 (inactive),inactive,143% (active)
